L major viab – inhibitors of Leishmania major promastigote growth | AID 1063 | actives 9% (n = 200,000) | Leishmania major promastigotes, resazurin fluorescence viability | inhibition, % at 10 µM; in the data active means inhibition above about 50%;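 further: promastigotes grown with compound for 44 hours at 28 °C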
PMI act hi M6P – PMI (human) activation, high substrate; actives 0.34% (n = 190,000); coupled PMI enzyme assay, resazurin fluorescence, 20 min; hits give high values; 1 = untreated enzyme, 0 = substrate-free blank; P34949; activation factor at 20 µM;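 active means activation factor of 2 or more at 20 µM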
Target sequence (P34949 whole entry, looked up): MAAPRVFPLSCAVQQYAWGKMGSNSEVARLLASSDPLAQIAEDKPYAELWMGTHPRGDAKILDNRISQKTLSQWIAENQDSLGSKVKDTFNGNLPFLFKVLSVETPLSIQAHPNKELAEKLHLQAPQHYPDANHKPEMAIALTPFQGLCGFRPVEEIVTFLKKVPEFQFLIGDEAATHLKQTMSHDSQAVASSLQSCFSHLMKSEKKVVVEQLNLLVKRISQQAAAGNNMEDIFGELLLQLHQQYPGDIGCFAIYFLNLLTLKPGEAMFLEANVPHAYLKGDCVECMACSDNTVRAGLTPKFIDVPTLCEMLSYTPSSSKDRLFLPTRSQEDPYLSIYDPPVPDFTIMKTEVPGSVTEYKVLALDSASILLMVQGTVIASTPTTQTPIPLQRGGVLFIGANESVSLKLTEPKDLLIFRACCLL
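test system = human PMI in coupled enzyme assay | medium = HEPES-buffered pH 7.4 with magnesium and detergent | also added = 1.0 mM mannose-6-phosphate substrate with 0.22 mM NADP+ | compound = 20 µM single dose | times = 20 min incubation at room temperature | measured by = resorufin fluorescence (Ex 544/Em 590 nm) from resazurin via diaphorase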
WT yeast gro inh – growth inhibition of WT yeast, mitochondrial fusion screen. mitochondrial fusion phenotypic screen, WT strain. inhibition, % at 10 µM. actives 2.1% (n = 190,000). AID 1362; in the data active means inhibition above about 58%; tested in S. cerevisiae
PMI act – activators of human phosphomannose isomerase. P34949. purified human PMI, coupled resazurin fluorescence, 20 min; hits give high values; 1 = vehicle control, 0 substrate-free wells. activation factor at 20 µM. actives 0.005% (n = 190,000);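 active means activation factor of 2 or more at 20 µM, relative to plate controls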
Diaph act CS – activates diaphorase or chemically reduces, flagging diaphorase assay artifacts; activation factor at 20 µM; actives 0.005% (n = 190,000); Diaphorase/resazurin coupled assay, resorufin fluorescence, 16 min; hits give high values; 1 = vehicle wells, 0 = NADH-free wells;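 active means diaphorase activity raised at least twofold by the compound at 20 µM; inactive means activation factor below 2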
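test system = bacterial diaphorase enzyme (C. kluyveri) | quantity = enzyme 0.07 U/mL final | reagent = NADH substrate 0.114 mM plus resazurin dye 0.1 mM, final | incubation = 16 min enzyme reaction, ambient temperature | buffer or medium = HEPES pH 7.4 buffer with MgCl2 and Tween 20 | signal = fluorescence of resorufin, 544 nm excitation, 590 nm emission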
Large screens that a line does not name were inactive. This is a sample that favours compounds with a hit; in the whole collection about 10% have one here.

Cc1ccc(C(=O)NCCc2ccc(F)cc2)s1	none
Cc1ccc(C(=O)N/C(=C\c2ccc(-c3ccc(Br)cc3)o2)C(=O)NCCCN(C)C)cc1	L major viab 100
COc1cccc(N2CCN(CC(=O)Nc3ccc(SC(F)F)cc3)CC2)c1	WT yeast gro inh 63.0
CCn1c(COc2ccc(=O)n(-c3ccccc3)n2)n[nH]c1=S	none
NS(=O)(=O)c1ccc(CCNC(=S)Nc2ccccc2)cc1	none
CCCC1CC(C)(c2csc(Nc3ccc(OCC)cc3)n2)OC1=O (stereo not given)	WT yeast gro inh 69.0
CC(C)(C)c1nc(NC(=O)Nc2ccccc2)sc1Br	WT yeast gro inh 59
CCc1ccc(/C=c2\s/c(=C\C(=O)C(C)(C)C)[nH]c2=O)cc1	none
COc1cccc(Sc2ccccc2CN(C)C)c1	none
CC(C)Cn1c(N)c(C(=O)COC(=O)c2ccc(Cl)cc2)c(=O)n(C)c1=O	none
COc1ccccc1C(=O)C1CCCN(Cc2cccc3nccnc23)C1 (stereo not given)	none
Cc1nn(-c2ccccc2)c(Cl)c1CN(C(=O)CCl)c1cccc2ccccc12	L major viab 99
COc1ccc(NC(=O)Cn2ncc(Cl)c(Cl)c2=O)cc1S(=O)(=O)N1CCOCC1	L major viab 86.5
COc1ccc(NC(=O)CC23CC4CC(CC(C4)C2)C3)cn1	none
CC(C)CCNC(=O)C(c1ccc(O)cc1)N(C(=O)C1COc2ccccc2O1)c1cccc(O)c1 (stereo not given)	none
CCOc1cc(NC(=S)NCC2CCCO2)c(OCC)cc1NC(=O)c1ccccc1C (stereo not given)	none
O=C(NC1CCCCC1)C(c1ccncc1)N(Cc1ccccc1)C(=O)c1ccc(-c2ccccc2)[nH]1 (stereo not given)	L major viab 99
CCC(C)/C(C)=N/NC(=O)c1ccc(COc2ccc(Cl)c(C)c2)cc1 (stereo not given)	WT yeast gro inh 72
COc1ccc(C2=NN(CCC(=O)NCc3ccc4c(c3)OCO4)C(=O)CC2)cc1	L major viab 54
CCCC[n+]1ccn(-c2nc3ccccc3nc2[N-]S(=O)(=O)c2ccc(C)cc2)c1	L major viab 99.3
CC(=O)Oc1ccc(N(C(C)=O)S(=O)(=O)c2cccs2)c2ccccc12	L major viab 100
Cc1nc(NCCN2CCOCC2)c2oc3ccccc3c2n1	none
Cc1ccccc1NC(=O)c1ccc(CN2CCc3ccccc3C2)cc1	none
O=S(=O)(NCC(Nc1ccc(Cl)cc1)c1ccccc1)c1ccccc1 (stereo not given)	WT yeast gro inh 82.8
CCCN1CCC(NC(=S)Nc2ccc([N+](=O)[O-])cc2)CC1	L major viab 83
O=[N+]([O-])c1cccc(-c2nc(N3CCOCC3)c3ccccc3n2)c1	none
C=CCSc1nnc(NC(=O)COc2ccc3ccccc3c2)s1	WT yeast gro inh 86.4
Cc1cc(SCC(=O)OCC(=O)NC(C)c2ccccc2)c(C)cc1Br (stereo not given)	L major viab 51.2
Cc1cccc(Nc2nc(NCc3ccco3)c3ccccc3n2)c1	L major viab 100.5, WT yeast gro inh 98.2
Cc1cc([N+](=O)[O-])ccc1NC(=O)Nc1ccc(F)cc1F	L major viab 67
C=CCc1cc(OC)ccc1OCCN(C)Cc1ccccc1	none
O=C(Nc1ccc(Br)cc1Cl)NC1CC1	none
COc1ccc(NC(=O)Cn2nnc(-c3ccccc3NC(=O)c3cccs3)n2)cc1	none
Cc1cc(-c2csc(NC(=O)c3ccc(=O)[nH]c3)n2)c(C)n1Cc1ccccc1	none
CCCCN1CC2=C(C1=O)C(c1ccc(O)cc1)NC(=O)N2C (stereo not given)	none
O=C1CN(CC(=O)Nc2ccc(SC(F)F)cc2)CCN1	none
COc1ccc(CN2CCC(CO)(CCOc3ccccc3)CC2)c(OC)c1C	none
Cc1ccc(Sc2ncccc2COC(=O)NC(C)C)cc1	none
Cc1cc(C)c2nc(NCCCNC(=S)NCCCN(C)C)c(C#N)cc2c1	L major viab 100.5
CCc1ccc(N(C(=O)CCC(=O)Nc2cc(C)on2)C(C(=O)NC2CCCC2)c2ccco2)cc1 (stereo not given)	L major viab 95.5
Clc1ccccc1Cc1noc(CN2CCN3CCCC3C2)n1 (stereo not given)	L major viab 74.8
Cc1nnc(SCC(=O)Nc2cc(-c3cc(C)c(C)cc3C)nn2-c2ccccc2)s1	L major viab 97, WT yeast gro inh 63
CCc1ccc(NC(=O)CC2C(=O)N(c3cccc(C)c3)C(=O)N2C2CC2)cc1 (stereo not given)	none
Cc1ccc(C2=NN(CCC(=O)NCc3ccc4c(c3)OCO4)C(=O)CC2)cc1	none
CCCCOc1ccc(OCCCN2CCOCC2)cc1	L major viab 99.8
N#C/C(=C\c1ccc(O)c([N+](=O)[O-])c1)C(=O)NCc1ccccc1	none
COc1ccc(N(C)C(=O)CCS(=O)(=O)c2cccc3nonc23)c(OC)c1	none
Cc1csc(SCC(=O)NC(C)c2ccccc2)n1 (stereo not given)	none
O=C(O)c1cccc(Cn2c(Cl)c(/C=N/Nc3ccccc3)sc2=O)c1	PMI act hi M6P 2.5
Cn1cc([N+](=O)[O-])c(C(=O)Nc2cc(Oc3cccnc3)cc([N+](=O)[O-])c2)n1	none
O=C(Nc1nc(-c2ccc(Cl)cc2)cs1)NC1CCCCC1	none
Cc1ccc(CNC(=O)c2nn(C)c(C)c2[N+](=O)[O-])cc1	none
Cc1c(Cl)cccc1N=Cc1ccc([N+](=O)[O-])s1	L major viab 100.5
C1=CC2CC1CC2CN1CCN(c2ccccc2)CC1 (stereo not given)	L major viab 85
CC(C)(C)c1ccc(OCC(=O)N/N=C/c2cc(Br)ccc2OC(=O)c2ccco2)cc1	L major viab 94
COc1ccc(S(=O)(=O)N2CCCOC2CNC(=O)C(=O)NCc2ccco2)cc1 (stereo not given)	none
O=C1C=C(Nc2ccc(Cl)cc2)CC(c2ccc(Cl)cc2)C1 (stereo not given)	L major viab 56, WT yeast gro inh 68
CN1CC(c2ccccc2Cl)C2(COc3ccccc3C2=O)C12C(=O)Nc1ccccc12 (stereo not given)	WT yeast gro inh 59.0
CCC(C)NC(=O)CSc1nc2ccccc2c(=O)n1Cc1ccc(OC)cc1 (stereo not given)	L major viab 55
OCCNCCOCCOc1ccccc1-c1ccccc1	L major viab 62
Clc1cccc(CNCCNCc2cccc(Cl)c2)c1	L major viab 75
CCCCn1c(=O)[nH]c(=O)c2c(C(=O)OCC)cc(-c3ccc(OC(F)F)cc3)nc21	none
CCOC(=O)c1c(NC(=O)CN2CCCc3ccccc32)sc(C(C)=O)c1C	none
COc1ccc(N/C(N)=N/c2nc(CSc3ccc(C)cc3)cc(=O)[nH]2)cc1	WT yeast gro inh 80
O=C(CSc1n[nH]c(-c2ccccc2O)n1)N1CCCc2ccccc21	L major viab 75
Cc1c2c(n3c(nc4ccccc43)c1C#N)N(CCN(C)C)CC2	none
CCc1ccc(NC(=O)CSc2nc3ccccc3c(=O)n2CCCN2CCC(C)CC2)cc1	L major viab 77, WT yeast gro inh 79
CC(=O)OC(/C(O)=C(\C#N)c1nc2ccccc2[nH]1)c1ccccc1 (stereo not given)	none

Source: PubChem
